The source of these data is the EternaBench riboswitch data.

As usually defined, the apparent Kd is a dissociation constant that holds for the conditions of the assay.

For this series, the system named is MS2 coat protein. Briefly: apparent Kd, MS2 coat protein; higher = weaker binding; RNA-MaP array; FMN 200 µM where present. Summed up: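 The apparent Kd is the median of filtered binding-curve fits, one per cluster, to green signal normalised to red-channel RNA signal and control-cluster median Fmax. The clusters were on Illumina sequencing chips, and stalled E. coli RNA polymerase had transcribed the designs on them. Titration used SNAP-549-labelled MS2 coat protein from 0.7 or 1.5 nM, doubling to 3 µM, without and then with constant ligand, in 100 mM Tris-HCl pH 7.5, 80 mM KCl, 4 mM MgCl2, BSA, DTT, yeast tRNA and Tween-20.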

The mark [1] stands for this setting: designed as: OFF switch for flavin mononucleotide, no ligand.
The mark [2] stands for this setting: ligand present: flavin mononucleotide, designed as: OFF switch for flavin mononucleotide.
Setting [3] is: designed as: ON switch for flavin mononucleotide, no ligand.
Setting [4] is: ligand present: flavin mononucleotide, designed as: ON switch for flavin mononucleotide.

For “CUCGUGUCAGGAUAUCGAUGGCGCCUCCGGGCGCCCGAACGCGAGAAGGGACAUGAGGAUCACCCAUGUAAAAC”, the “apparent Kd” value under setting [1] amounted to 71.8 nM and the “apparent Kd” value under setting [2] came to 159 nM.
With “AGAACAUGAGGAUCACCCAUGUAAAGGUCGGUCAAUAAGGGUGAGGAUAUGCUUAAAAUAAGGUAGCAGAAGGUACUUGGUGCA”, the “apparent Kd” value by setting is: under setting [3], 398 nM; under setting [4], 508 nM.
In the case of “UAAUAAAGCAGUGUAUUAAGAUCACAUGAGGAUCACCCAUGUAAGGAUAUGAGCAGAAAAUCUGCUCAGAAGGUACGAACACUG”, the “apparent Kd” value is 9.51 nM under setting [1] and 32.4 nM under setting [2].
For the sequence “AGAGACCUCACAGGAUAUGCUGGACUUUGUCCAGCAGAAGGGUGAAAACAUGAGGAUCACCCAUGUAUGGUCUCCAAAUUUAAG”, the “apparent Kd” value is, setting by setting: under setting [3], 182 nM; under setting [4], 13.5 nM.
With “GCACUGGAUGUAGGAUAUCAGGACGAUAAGUCCUGAGAAGGACAUGAGGAUCACCCAUGUGAAUAAACCAGUGCAAAUAAUAUA”, the “apparent Kd” value worked out at 12.5 nM under setting [1] and 32.3 nM under setting [2].
Take “GCACAUGAUACAGGAUAUGUAUUGGAAUUUAUAAUGAGUUAUAUAAUAUUUACAGAAGGGUAUACAUGAGGAUCACCCAUGUGC”: the “apparent Kd” value came out at 30.7 nM under setting [1] and 23 nM under setting [2].
Turning to “GACUUGGCUACAUGAGGAUCACCCAUGUUUGACUGGAUCGAUUAGGAUAUAGUGAUUUGCAACAAUUAGAAGGGAUGUUUACGG”, the “apparent Kd” value is 23 nM under setting [3] and 28.8 nM under setting [4].
“ACCAUUUACUAAUUUUCUAUACAUGAGGAUCACCCAUGUUUUGAGGAUAUCAGCGUGAAACACGCUGAGAAGGCAAAACAUUCG”: the “apparent Kd” value reads like this: under setting [1], 142 nM; under setting [2], 387 nM.
For the sequence “UUUUAACAUGAGGAUCACCCAUGUGAGGAUAUCGAAAUUUAUAUUAAUAUUAAUUAUACGAGAAGGCACAUUUU”, the “apparent Kd” value by setting is: under setting [1], 83.6 nM; under setting [2], 82.8 nM.
As for “GGUUGUCAAAGACAACCAUAACGAACAUGAGGAUCACCCAUGUAGGAUAUGCUUCUCAAAGAGAAGCAGAAGGACAUGUGUCUU”, the “apparent Kd” value under setting [1] turned out to be 31.8 nM and the “apparent Kd” value under setting [2] is 177 nM.
In the case of “ACAUGAGGAUCACCCAUGUUAUCAGGGACUUCAAUUAUUUGUAGAAGGAUGUUUUCUUGUUAGUCAUAGGAUAUACAAUUAAAU”, the “apparent Kd” value is 16 nM under setting [1] and 15.3 nM under setting [2].
For “UUUAGAUUCAGAGGAUAUUGAUGUUGUAUUUUACAAGAAGGCUGAUUGGUUUGAAUUGUUUUUUAACAUGAGGAUCACCCAUGU”, the “apparent Kd” value runs as follows: under setting [3], 28.5 nM; under setting [4], 20.7 nM.
In the case of “GAGAAGAAGUUAGGAUAUUGGAUAGGGACGGAAUAAGAAGGAGCAAGACAUGAGGAUCACCCAUGUGUAGAAGAAGAGAUCCUC”, the “apparent Kd” value was 520 nM under setting [1] and 384 nM under setting [2].
Regarding “CUUUUGUGAGGAUAUUUGUAGUAAAUAAAUAAAAUUACUACUGAGAAGGCACAUGAGGAUCACCCAUGUUCCUC”, the “apparent Kd” value is, setting by setting: under setting [1], 24.3 nM; under setting [2], 156 nM.
“GCCAUCGCAUGAGGAUAUGGACAGGUUUCCUGUCCAGAAGGCAUGUCAUAAGACAUGAGGAUCACCCAUGUAGUUAAGAUGGCA”: the “apparent Kd” value amounted to 908 nM under setting [3] and 45.9 nM under setting [4].
With “UUGAGGUCAGGAUAUGCAUGGCGGGACUUGCGUCGUGGCGUGGAGAAGGGACAUGAGGAUCACCCAUGUGGAGA”, the “apparent Kd” value by setting is: under setting [1], 83.5 nM; under setting [2], 81.6 nM.
In the case of “GCUAGUAUUGCAGGAUAUUGAGAAUAAUUAUUACAAGAAGGGCAUAACAUGAGGAUCACCCAUGUAUUCCUUAGUGAUACUAGC”, the “apparent Kd” value under setting [1] turned out to be 6.24 nM and the “apparent Kd” value under setting [2] came to 6.07 nM.
Consider “AUCAGCUCGUCAGGAUAUACGUCACUGCGUCAGCAGUGUGGUAAGAUCACAUGAGGAUCACCCAUGUAGAAGGGACGAGCUGAA”, for which the “apparent Kd” value under setting [1] amounted to 14.3 nM and the “apparent Kd” value under setting [2] came to 267 nM.
Take “GUAGCAUACCGAGGAUAUUCAGGGCGUGGAUAUACAUGAGGAUCACCCAUGUGGCGGAAGCCUAGGGAGAAGGCGGGCUGCUUC”: the “apparent Kd” value runs as follows: under setting [3], 24.6 nM; under setting [4], 19.9 nM.
Consider “AUGCGGUCAGGAUAUGCAUGGCGGGACUUGCGUCGUGGCGUGGAGAAGGGACAUGAGGAUCACCCAUGUGGAGU”, for which the “apparent Kd” value was 79 nM under setting [1] and 45.2 nM under setting [2].
For the sequence “CCGCUGUGAGGAUAUUAGUAGUAGUCAGAAUAGACUAUUACUGAGAAGGCACAUGAGGAUCACCCAUGUGGCGG”, the “apparent Kd” value reads like this: under setting [1], 22.4 nM; under setting [2], 31.7 nM.
For the sequence “AUCAGCUCGUCAGGAUAUACGUCACUGCGUCAGCAGUGUGGUAAGCUCACAUGAGGAUCACCCAUGUAGAAGGGACGAGCUGAU”, the “apparent Kd” value reads like this: under setting [1], 6.48 nM; under setting [2], 22.9 nM.
On to “GGGACUCUAGAAGAGCUGUCGACAUAGGAUAUGAUGUGCGACAUGAGGAUCACCCAUGUAACGAAUUAGAAGGGUGUAGGCAUG”, for which the “apparent Kd” value under setting [3] was 228 nM and the “apparent Kd” value under setting [4] was found to be 114 nM.
With “AGUAUCACAGGAUAUACAUGAGUGAAAAAAGUAAAUCCACUACAUGAGGAUCACCCAUGUAGAAGGGUGAUACA”, the “apparent Kd” value by setting is: under setting [1], 65.7 nM; under setting [2], 57.9 nM.
Consider “UCACACCACGUUAGGAUAUCGCUGGACAAAACUGGCGAGAAGGAACAUGAGGAUCACCCAUGUGACUUCAAGGU”, for which the “apparent Kd” value by setting is: under setting [1], 16.2 nM; under setting [2], 18.5 nM.
For “ACUAUACGAGGAUAUACUGUCGGGCCUCAGACAUAAAUAAGACAUGAGGAUCACCCAUGUAGAAGGCGUUUACU”, in that order: 52.6 nM and 114 nM.
As for “ACUAACGAAGGAUAUACUAACGAAACUAAUGCAUAGAUAAAACAUGAGGAUCACCCAUGUAGAAGGUCGAGACU”, the “apparent Kd” value came to 22.5 nM under setting [1] and 25.5 nM under setting [2].
As for “AGAAACUACGAGAAGGACAAAAACGGUGCCGCAAACAUGAGGAUCACCCAUGUAGGAUAUCGUAGUUUCAGGAUCGUGAGAUCA”, the “apparent Kd” value under setting [1] amounted to 14.2 nM and the “apparent Kd” value under setting [2] came to 84.7 nM.
Consider “GGCAUGUGGGCAGGAUAUAACUCGGUCUCUAGGUUAGAAGGGCCACACAUGAGGAUCACCCAUGUCGACCAGGCAGUCCUCCCU”, for which the “apparent Kd” value runs as follows: under setting [1], 26.2 nM; under setting [2], 60.5 nM.
Turning to “UGGUACAUCGGAGGAUAUCAUGUAUAUACAUGAGGAUCACCCAUGUCGUACGAGAGUACGGAGAUUGAGAAGGCCGAUGUACCU”, the “apparent Kd” value was 39.4 nM under setting [3] and 15.3 nM under setting [4].
For “GUAUGCAUGAGGUAGGAUAUCCAAAACAAAACAUGAGGAUCACCCAUGUAAACAAACAACAAAUGGGAGAAGGACCACAUGUAUAC”, in that order: 24.4 nM and 11.3 nM.
For the sequence “ACAGUUGGUAGGCCCUCGGAACAUGAGGAUCACCCAUGUAAGGAGGAUAUGCCCGGUACCCGCUGGCAGAAGGCCUUAUAAGAA”, the “apparent Kd” value is, setting by setting: under setting [1], 8.8 nM; under setting [2], 44.9 nM.
Regarding “UUAUAUAGUGUGAGGAUAUGCUGGUCCUUGGAUCAGCAGAAGGCACAUGAGGAUCACCCAUGUAGUUAAUUAUA”, the “apparent Kd” value came to 32 nM under setting [1] and 122 nM under setting [2].
On to “UGAUCUUGAGUCAGGAUAUGCUGGUUUUUUUUUUAGCAGAAGGGACAUGAGGAUCACCCAUGUUCUCACUUUUU”, for which the “apparent Kd” value under setting [1] is 16.1 nM and the “apparent Kd” value under setting [2] stood at 20.2 nM.
As to “UUGGACGACGUAGGAUAUGUAGGAUAUUCCUACAUGAGGAUCACCCAUGUUGACAUGGAAGAAGGACAGAAGGACGAUGUCCAU”, the “apparent Kd” value under setting [3] worked out at 261 nM and the “apparent Kd” value under setting [4] came out at 5.57 nM.
On to “GAUAAGCUAGGAUAUACAUAUUAUUUAAUAUCCUCAUUAAUACAUGAGGAUCACCCAUGUAGAAGGAGCAAUAG”, for which the “apparent Kd” value reads like this: under setting [1], 127 nM; under setting [2], 272 nM.
As for “CACUGCAUGUAAGGAUAUCGACUGGAAUACAGUCGAGAAGGUACAUGAGGAUCACCCAUGUAAGCAGUGAAUAAUAAUAAUAAU”, the “apparent Kd” value under setting [1] was 12.1 nM and the “apparent Kd” value under setting [2] turned out to be 23.4 nM.
Consider “AGAAACUACGAGAAGGACAUGUGGUCCUUCAAAAACAUGAGGAUCACCCAUGUAGGAUAUCGUAGUUUCAGGAUCGUGAGAUCA”, for which the “apparent Kd” value worked out at 37.6 nM under setting [1] and 22.8 nM under setting [2].
Consider “CAGCGCUGUCGAGAGGAUAUGCGGUGAUGGACAUGAGGAUCACCCAUGUUAGCGAUAGCAUUACUGUAGAAGGCUCUACAGCUGC”, for which the “apparent Kd” value is, setting by setting: under setting [3], 30.6 nM; under setting [4], 13 nM.
For “UUACCUCAUGAGAAGGACAUGAGGAUCACCCAUGUAGGAUAUCGUGGGACAGUGGAAUUGAAUCUUCGGAUUCAAUAACUCUAU”, the “apparent Kd” value under setting [3] stood at 327 nM and the “apparent Kd” value under setting [4] was 26.1 nM.
For the sequence “GCACUUAGAGUUGAACCGUUUCGAACAUGAGGAUCACCCAUGUAGGAUAUGCUAAUAGUAUUGAAGCAGAAGGACAAUAAGUGC”, the “apparent Kd” value came to 6.43 nM under setting [1] and 6.05 nM under setting [2].
As for “GUAGCAUUGAGAGGAUAUCCAUAUCCGAAAGGGACAUGAGGAUCACCCAUGUCGCGAAAGCGGUGGGAGAAGGCUCUAUGCUAC”, the “apparent Kd” value stood at 4.92 nM under setting [3] and 5.01 nM under setting [4].
“UAUAUAUAGUAAGGAUAUGUAAUUAUCUUAUAAACAGAAGGUACUGACAUGAGGAUCACCCAUGUUUUAGUGUGGGCAUGUAGA”: the “apparent Kd” value by setting is: under setting [1], 56.9 nM; under setting [2], 60.1 nM.
On to “AAAGCACGAGGAUAUACAUGAGGAUCACCCAUGUAUAAAAAAAAAAAAAAAUCCUCAUGUAGAAGGCGUGCAAA”, for which the “apparent Kd” value is 53.6 nM under setting [1] and 41 nM under setting [2].
Turning to “GUAGGCGACCAGAAGGGUGACAUGAGGAUCACCCAUGUAGAUGUGUUCCCGCUUGGGAGCCGUCCACAGGAUAUGGUUGGUUAU”, the “apparent Kd” value is, setting by setting: under setting [3], 49.9 nM; under setting [4], 74.5 nM.
Regarding “AAGAACUAAGGAUAUACAUGAGGAUCACCCAUGUCUUUUACAUGUUACUGGCCCGCAUGUAGAAGGUAGAAAAG”, the “apparent Kd” value runs as follows: under setting [1], 78.6 nM; under setting [2], 135 nM.
In the case of “UUUAUGAAGAUUCGUCAAUACAGUUAGGAUAUGAGAGACAUGAGGAUCACCCAUGUGCAUGUUGAUUAGAAGGAACAAUUAUCU”, the “apparent Kd” value by setting is: under setting [1], 19.1 nM; under setting [2], 16.9 nM.
As to “GCACAUGGCAUAGGAUAUAGAACGAUAGUUGAAAUAGAUUGUUGGAAUUUACUAGAAGGAUGAGACAUGAGGAUCACCCAUGUA”, the “apparent Kd” value was determined as 34.9 nM under setting [3] and 28.6 nM under setting [4].
